Each block holds one compound with its values, some of them ahead of it.
Key:
[1] = target: Dipeptidyl peptidase 9 (Homo sapiens, UniProt Q86TI2); experiment: Inhibition of human recombinant DPP9 using Gly-Pro-AMC as substrate preincubated for 15 mins followed by substrate addition and measured for 20 mins by fluorescence based microplate reader assay
[2] = target: Dipeptidyl peptidase 8 (Homo sapiens, UniProt Q6V1X1); experiment: Inhibition of human recombinant DPP8 using Gly-Pro-AMC as substrate preincubated for 15 mins followed by substrate addition and measured for 20 mins by fluorescence based microplate reader assay
[3] = target: Dipeptidyl peptidase 4 (Homo sapiens, UniProt P27487); experiment: Inhibition of human recombinant DPP4 using Gly-Pro-AMC as substrate preincubated for 15 mins followed by substrate addition and measured for 20 mins by fluorescence based microplate reader assay
[4] = Half life in Sprague-Dawley rat at 3 mg/kg, iv measured after 48 hrs by LC-MS/MS analysis; format: ADME, organism-based; conditions: in vivo
[5] = Metabolic stability in ICR mouse liver microsomes assessed as parent compound remaining at 0.1 uM incubated for 60 mins in presence of NADPH by LC-MS/MS analysis; format: ADME, Microsome; conditions: read-out: Stability
How it was run: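 ICR mouse liver microsomes (1 mg/mL) in 100 mM Tris pH 7.4 with 10 mM MgCl2, preincubated 5 min at 37 °C. Incubated 0–60 min at 37 °C with compound at 0.1 µM final. Quench with ice-cold methanol with 0.5% formic acid, centrifuge, LC-MS/MS. No-microsome controls run; all in duplicate.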

[6] = Metabolic stability in Sprague-Dawley rat plasma assessed as parent compound remaining at 1 uM incubated for 120 mins by LC-MS/MS analysis; format: ADME, cell-free; conditions: read-out: Stability
How it was run: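 SD rat plasma incubated with compound for 120 min. Supernatant analysed by LC-MS/MS; remaining % = (C120/C0) × 100. Values come from two independent experiments.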

[7] = Cytotoxicity against human L02 cells assessed as cell viability up to 100 uM measured after 48 hrs by MTT assay relative to control; format: cell-based; conditions: read-out: Activity
How it was run: (§1)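 Log-phase hepatic LO2 cells seeded at 1 × 10^4 cells/well and exposed to compound or vehicle for 48 h. MTT (5 mg/mL in PBS) added for 4 h at 37 °C, 5% CO2; formazan dissolved in DMSO, absorbance read at 490 nm. Viability given as % of vehicle control; mean ± SD, n = 5.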

[8] = Cmax in Sprague-Dawley rat at 3 mg/kg, iv measured after 48 hrs by LC-MS/MS analysis; format: ADME, organism-based; parameters: route intravenous, dose 3 mg/kg, time 48 hrs; conditions: in vivo
[9] = AUC (0 to infinity) in Sprague-Dawley rat at 3 mg/kg, iv measured after 48 hrs by LC-MS/MS analysis; format: ADME, organism-based; parameters: route intravenous, time 48 hrs, dose 3 mg/kg; conditions: in vivo
[10] = Clearance in Sprague-Dawley rat at 3 mg/kg, iv measured after 48 hrs by LC-MS/MS analysis; format: ADME, organism-based; conditions: in vivo
[11] = target: Dipeptidyl peptidase 4 (Rattus norvegicus) (UniProt P14740); experiment: In vivo inhibition of DPP4 in Sprague-Dawley rat plasma at 10 mg/kg, po via gavage using Gly-Pro-AMC as substrate measured after 24 hrs relative to control; format: functional, organism-based
How it was run: (§2)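 Male SD rats (n = 3/group), fasted overnight, gavaged with 10 mg/kg in distilled water or vehicle. Heparinized orbital blood taken at 0–48 h; plasma stored −20 °C. Plasma mixed with 125 µM Gly-Pro-AMC in 100 mM HEPES pH 7.5, 0.1 mg/mL BSA; AMC release followed 10 min at 37 °C (ex 360/em 460 nm). Rate expressed as % of vehicle-sample rate.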

[12] = system: Mus musculus; experiment: Hypoglycemic activity in ICR mouse assessed as reduction in glucose secretion at 10 mg/kg, po via gavage administered as single dose pretreated with compound followed by glucose challenge measured after 120 mins relative to control; format: functional; parameters: scale not given: the % may be the effect or the level left; conditions: 2 h
How it was run: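 Male ICR mice (6–7 weeks), overnight fasted, n = 8/group. Single gavage dose in water (vehicle: water). Tail-tip blood glucose by glucometer. Oral glucose 3 g/kg given 60 min after treatment (t = 0), and readings taken up to 120 min.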

[13] = system: Mus musculus; experiment: Hypoglycemic activity in overnight fasted C57BL/6 db/db mouse reduction in blood glucose AUC (0 to 120 mins) at 10 mg/kg, po pretreated with compound for 30 mins followed by oral glucose challenge and measured up to 120 mins by glucometer relative to control; format: functional; parameters: scale not given: the % may be the effect or the level left; conditions: time min <=150
How it was run: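 Male C57BL/6 db/db mice (6–8 weeks, 22 ± 2 g), overnight fasted, n = 6 per group. Oral dosing in water (vehicle: water), then oral glucose 2 g/kg 30 min later. Tail-bleed glucose by glucometer predose and at 0, 15, 30, 60 and 120 min after the load.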

[14] = system: Mus musculus; experiment: Antidiabetic activity in C57BL/6 db/db mouse assessed as reduction in blood glucose AUC (0 to 120 mins) at 10 mg/kg, po administered once daily for 4 weeks followed by 12 hrs fasting and subsequent glucose challenge and measured up to 120 mins by glucometer relative to control; format: functional; parameters: scale not given: the % may be the effect or the level left
How it was run: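 Male db/db mice (10 weeks old), grouped by nonfasting and 12 h fasting glucose and body weight, n = 8 per group, lean littermates as lean control. Oral dosing in water once daily for 4 weeks. Then 12 h fast, oral glucose 1.5 g/kg, glucometer readings at 0, 15, 30, 60 and 120 min.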

[15] = Half life in Sprague-Dawley rat at 10 mg/kg, po measured after 48 hrs by LC-MS/MS analysis; format: ADME, organism-based; conditions: in vivo
[16] = Tmax in Sprague-Dawley rat at 10 mg/kg, po measured after 48 hrs by LC-MS/MS analysis; format: ADME, organism-based; conditions: in vivo
[17] = Cmax in Sprague-Dawley rat at 10 mg/kg, po measured after 48 hrs by LC-MS/MS analysis; format: ADME, organism-based; parameters: route oral, dose 10 mg/kg, time 48 hrs; conditions: in vivo
[18] = AUC (0 to infinity) in Sprague-Dawley rat at 10 mg/kg, po measured after 48 hrs by LC-MS/MS analysis; format: ADME, organism-based; parameters: route oral, dose 10 mg/kg, time 48 hrs; conditions: in vivo
[19] = Clearance in Sprague-Dawley rat at 10 mg/kg, po measured after 48 hrs by LC-MS/MS analysis; format: ADME, organism-based; conditions: in vivo
[20] = target: Dipeptidyl peptidase 4 (Rattus norvegicus) (UniProt P14740); experiment: In vivo inhibition of DPP4 in Sprague-Dawley rat plasma at 10 mg/kg, po via gavage using Gly-Pro-AMC as substrate measured after 30 mins relative to control; format: functional, organism-based; how it was run: as §2
[21] = target: Dipeptidyl peptidase 4 (Rattus norvegicus) (UniProt P14740); experiment: In vivo inhibition of DPP4 in Sprague-Dawley rat plasma at 10 mg/kg, po via gavage using Gly-Pro-AMC as substrate measured after 12 hrs relative to control; format: functional, organism-based; how it was run: as §2
[22] = Cytotoxicity against human L02 cells assessed as cell viability at 20 uM measured after 48 hrs by MTT assay relative to control; format: cell-based; conditions: read-out: Activity; how it was run: as §1

Dipeptidyl peptidase 4 (Rattus norvegicus), sequence (P14740 whole entry, looked up): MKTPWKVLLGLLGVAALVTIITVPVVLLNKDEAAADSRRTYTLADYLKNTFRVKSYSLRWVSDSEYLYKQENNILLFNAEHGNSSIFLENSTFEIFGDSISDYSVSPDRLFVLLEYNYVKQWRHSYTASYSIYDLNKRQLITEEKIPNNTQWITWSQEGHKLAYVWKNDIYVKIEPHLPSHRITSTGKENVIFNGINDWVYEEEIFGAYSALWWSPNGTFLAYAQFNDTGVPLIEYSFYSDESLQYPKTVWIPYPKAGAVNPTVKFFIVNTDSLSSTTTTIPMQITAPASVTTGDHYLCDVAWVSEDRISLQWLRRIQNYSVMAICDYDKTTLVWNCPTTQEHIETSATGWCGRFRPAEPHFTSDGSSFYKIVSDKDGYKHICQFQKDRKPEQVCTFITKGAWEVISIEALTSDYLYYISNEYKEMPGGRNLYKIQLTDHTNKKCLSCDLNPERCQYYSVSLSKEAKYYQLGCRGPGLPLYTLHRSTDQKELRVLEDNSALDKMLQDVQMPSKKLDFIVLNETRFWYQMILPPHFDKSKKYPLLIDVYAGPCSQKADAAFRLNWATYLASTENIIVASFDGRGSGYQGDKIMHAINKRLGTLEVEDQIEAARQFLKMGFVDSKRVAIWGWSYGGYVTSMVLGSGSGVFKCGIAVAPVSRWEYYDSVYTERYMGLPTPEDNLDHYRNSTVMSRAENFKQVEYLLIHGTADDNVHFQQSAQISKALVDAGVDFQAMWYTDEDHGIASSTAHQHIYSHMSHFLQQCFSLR
Dipeptidyl peptidase 9, sequence (Q86TI2 whole entry): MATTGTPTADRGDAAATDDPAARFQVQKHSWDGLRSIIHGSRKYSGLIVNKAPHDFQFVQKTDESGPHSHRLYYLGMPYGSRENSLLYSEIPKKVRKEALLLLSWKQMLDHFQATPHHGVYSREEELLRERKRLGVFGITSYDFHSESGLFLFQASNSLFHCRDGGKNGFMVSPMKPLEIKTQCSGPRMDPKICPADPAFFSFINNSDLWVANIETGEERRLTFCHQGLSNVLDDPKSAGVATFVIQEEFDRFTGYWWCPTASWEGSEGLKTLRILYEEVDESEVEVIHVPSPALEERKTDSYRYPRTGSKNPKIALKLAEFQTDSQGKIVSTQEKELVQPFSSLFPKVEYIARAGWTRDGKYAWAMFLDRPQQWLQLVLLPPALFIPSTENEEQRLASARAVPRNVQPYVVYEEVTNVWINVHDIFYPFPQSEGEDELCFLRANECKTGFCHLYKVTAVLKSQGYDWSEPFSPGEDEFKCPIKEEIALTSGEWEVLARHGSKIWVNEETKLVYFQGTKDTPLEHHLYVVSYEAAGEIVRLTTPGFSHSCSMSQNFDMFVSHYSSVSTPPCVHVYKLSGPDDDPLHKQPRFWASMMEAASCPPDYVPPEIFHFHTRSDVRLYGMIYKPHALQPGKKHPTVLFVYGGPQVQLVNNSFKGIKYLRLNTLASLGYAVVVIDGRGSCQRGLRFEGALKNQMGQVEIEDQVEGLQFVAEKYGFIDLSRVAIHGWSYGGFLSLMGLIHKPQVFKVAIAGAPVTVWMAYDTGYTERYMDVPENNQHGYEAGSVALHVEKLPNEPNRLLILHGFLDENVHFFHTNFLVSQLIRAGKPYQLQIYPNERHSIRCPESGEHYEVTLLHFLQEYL
Dipeptidyl peptidase 8, sequence (Q6V1X1 whole entry): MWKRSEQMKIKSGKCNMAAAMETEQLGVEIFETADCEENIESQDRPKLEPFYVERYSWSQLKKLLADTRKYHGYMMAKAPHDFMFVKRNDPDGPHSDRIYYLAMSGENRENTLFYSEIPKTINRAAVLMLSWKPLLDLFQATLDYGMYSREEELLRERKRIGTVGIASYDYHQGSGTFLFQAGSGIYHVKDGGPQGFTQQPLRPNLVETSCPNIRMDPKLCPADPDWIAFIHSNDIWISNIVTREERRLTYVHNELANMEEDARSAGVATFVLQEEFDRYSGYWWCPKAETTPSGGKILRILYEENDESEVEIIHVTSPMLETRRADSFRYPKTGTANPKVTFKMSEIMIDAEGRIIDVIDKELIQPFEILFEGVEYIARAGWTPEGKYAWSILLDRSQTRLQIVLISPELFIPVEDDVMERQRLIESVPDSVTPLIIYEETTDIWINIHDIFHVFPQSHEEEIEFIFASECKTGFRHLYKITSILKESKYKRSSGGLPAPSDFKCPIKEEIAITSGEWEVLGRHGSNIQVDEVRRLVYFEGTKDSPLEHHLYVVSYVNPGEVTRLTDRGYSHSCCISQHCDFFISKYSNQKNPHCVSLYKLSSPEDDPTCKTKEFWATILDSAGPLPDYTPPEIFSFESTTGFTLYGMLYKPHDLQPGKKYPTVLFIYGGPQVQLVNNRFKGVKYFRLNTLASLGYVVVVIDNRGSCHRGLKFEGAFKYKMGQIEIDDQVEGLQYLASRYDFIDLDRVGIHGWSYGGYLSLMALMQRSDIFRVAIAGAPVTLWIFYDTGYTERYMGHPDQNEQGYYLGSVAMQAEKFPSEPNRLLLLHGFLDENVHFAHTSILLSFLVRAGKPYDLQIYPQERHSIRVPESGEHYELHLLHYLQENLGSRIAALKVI
Dipeptidyl peptidase 4, sequence (P27487 whole entry): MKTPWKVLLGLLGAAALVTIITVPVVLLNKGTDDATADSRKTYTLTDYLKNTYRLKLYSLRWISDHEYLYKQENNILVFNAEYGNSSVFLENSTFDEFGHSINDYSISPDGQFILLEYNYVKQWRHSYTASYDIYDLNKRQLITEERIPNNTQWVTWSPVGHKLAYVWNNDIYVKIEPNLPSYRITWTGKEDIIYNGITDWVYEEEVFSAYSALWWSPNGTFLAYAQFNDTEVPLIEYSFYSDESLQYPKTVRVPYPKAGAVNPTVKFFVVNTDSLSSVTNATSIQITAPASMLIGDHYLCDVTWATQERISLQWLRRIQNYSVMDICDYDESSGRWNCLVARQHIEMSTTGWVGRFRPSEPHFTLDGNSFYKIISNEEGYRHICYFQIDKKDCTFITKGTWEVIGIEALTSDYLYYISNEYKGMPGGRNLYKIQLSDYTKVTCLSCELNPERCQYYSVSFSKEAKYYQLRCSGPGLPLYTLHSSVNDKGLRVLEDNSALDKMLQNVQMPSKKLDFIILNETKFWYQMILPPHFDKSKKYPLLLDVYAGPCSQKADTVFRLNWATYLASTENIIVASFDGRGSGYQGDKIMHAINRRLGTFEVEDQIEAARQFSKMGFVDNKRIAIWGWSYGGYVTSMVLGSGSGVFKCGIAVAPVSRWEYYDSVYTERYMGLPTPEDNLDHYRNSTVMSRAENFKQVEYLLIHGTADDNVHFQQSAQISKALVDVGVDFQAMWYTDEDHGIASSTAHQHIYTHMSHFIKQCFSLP

SMILES: CC#CCn1c(N2CCC[C@@H](N)C2)cc(=O)n(Cc2cccc(C(=O)OC)c2F)c1=O
- IC50 [1]: > 100 µM
- IC50 [2]: > 100 µM

SMILES: CC#CCn1c(N2CCC[C@@H](N)C2)cc(=O)n(Cc2cccc(C(=O)OC)c2Br)c1=O
- IC50 [1]: > 100 µM
- IC50 [2]: > 100 µM

SMILES: Cn1c(=O)cc(N2CCC[C@@H](N)C2)n(Cc2ccccc2C#N)c1=O [ALOGLIPTIN]
- inhibition [11]: 45%
- Activity [12]: 12.4%
- Activity [13]: 40.1%
- Activity [14]: 16.7%

SMILES: CC#CCn1c(N2CCC[C@@H](N)C2)cc(=O)n(Cc2cc(C(=O)OC)ccc2Cl)c1=O
- half-life [15]: 146 min
- remaining at 1 h, 0.1 µM [5]: 34.4%
- remaining at 2 h, 1 µM [6]: 64.1%
- IC50 [1]: > 100 µM
- viability at 48 h [7]: > 95%
- IC50 [2]: > 100 µM
- Tmax [16]: 22.8 min
- Cmax [17]: 3190 ng/mL
- AUC(0-inf) [18]: 26800 ng·h/mL
- CL/F [19]: 9.17 mL/min/kg
- inhibition [20]: 90%
- inhibition [21]: > 70%

SMILES: COc1cccc2c1C(=O)c1c(O)c3c(c(O)c1C2=O)C[C@@](O)(C(=O)CO)C[C@@H]3O[C@H]1C[C@H](N)[C@H](O)[C@H](C)O1 [DOXORUBICIN]
- viability at 48 h, 20 µM [22]: 25%

Continued, in another order:

- IC50 [3]: > 1 µM
SMILES: CC#CCn1c(N2CCC[C@@H](N)C2)cc(=O)n(Cc2cccc(C(=O)O)c2Br)c1=O

- half-life [4]: 54.6 min
- remaining at 1 h, 0.1 µM [5]: 106%
- remaining at 2 h, 1 µM [6]: 103%
- IC50 [1]: > 100 µM
- IC50 [2]: > 100 µM
- Cmax [8]: 25700 ng/mL
- AUC [9]: 8272.25 ng·h/mL
- CL [10]: 64.8 mL/min/kg
SMILES: CC#CCn1c(N2CCC[C@@H](N)C2)cc(=O)n(Cc2cc(C(=O)O)ccc2Cl)c1=O
- viability at 48 h [7]: > 95%

- IC50 [3]: > 1 µM
SMILES: CC#CCn1c(N2CCC[C@@H](N)C2)cc(=O)n(Cc2cccc(C(=O)O)c2F)c1=O

- IC50 [1]: > 100 µM
- IC50 [2]: > 100 µM
SMILES: CC#CCn1c(N2CCC[C@@H](N)C2)cc(=O)n(Cc2cc(Br)cc(C(=O)O)c2)c1=O

- IC50 [1]: > 100 µM
- IC50 [2]: > 100 µM
SMILES: CC#CCn1c(N2CCC[C@@H](N)C2)cc(=O)n(Cc2cc(Br)cc(C(=O)OC)c2)c1=O

Source: ChEMBL document CHEMBL4840327, “Identification and structure-activity relationship exploration of uracil-based benzoic acid and ester derivatives as novel dipeptidyl Peptidase-4 inhibitors for the treatment of type 2 diabetes mellitus” (Eur J Med Chem, 2021)
